In ChEMBL document CHEMBL1143576, “Discovery of 2-arylthiazolidine-4-carboxylic acid amides as a new class of cytotoxic agents for prostate cancer” (J Med Chem, 2005) one finds IC50 and Apoptosis data, which are given here for five compounds.

Molecules are shown by their SMILES.

Assay [1] relates to LNCaP. In words: Antiproliferative activity against prostate cancer LNCaP Cell line using sulforhodamine B(SRB) assay. The format is functional, cell-based. Particulars: Homo sapiens, Prostate gland. The essentials: (§1)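 Cells seeded at 1000 to 5000 per well, depending on growth rate, and exposed to a range of concentrations for 96 h, in three to five replicates. Stocks were 5 to 20 mM in DMSO, diluted into complete medium. Endpoint cell number was measured by SRB: 10% trichloroacetic acid fixation, 0.4% SRB stain, absorbance at 540 nm.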

The next assay has as its system PPC-1. In words: Antiproliferative activity against prostate cancer PPC-1 cell line using sulforhodamine B(SRB) assay. The class given is functional, cell-based. To be noted: Homo sapiens. The essentials: as §1
The next assay relates to DU-145. Put plainly: Antiproliferative activity against prostate cancer DU-145 cell line using sulforhodamine B(SRB) assay. Particulars: Homo sapiens. The format is functional, cell-based. The essentials:
as §1

The test system of assay [2] is PC-3. In words: Antiproliferative activity against prostate cancer PC-3 cell line using sulforhodamine B(SRB) assay. The format is functional, cell-based, Homo sapiens. The gist of the method:
as §1

The subject of assay [3] is RH7777. In words: Antiproliferative effect against RH7777 cell line using sulforhodamine B(SRB) assay. The class given is functional, cell-based. To be noted: Rattus norvegicus. The essentials: as §1
Another assay has as its system TSU. In words: Antiproliferative activity against prostate cancer TSU-Pr1 cell line using sulforhodamine B(SRB) assay. The format is functional, cell-based. To be noted: Homo sapiens. The gist of the method:
as §1

For assay [4], the system named is PC-3. Put plainly: Induction of apoptosis in human PC-3 cell line at 5 uM concentration after 72 hr. The class given is functional. The gist of the method: (§2)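 Cells were exposed to compound for 72 h. Cytoplasmic DNA-histone complexes (mono- and oligonucleosomes) were quantified by sandwich ELISA using monoclonal antibodies against DNA and histones. The enrichment factor is the OD405 ratio of treated to untreated cells.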

In assay [5] the test system is PC-3. In words: Induction of apoptosis in human PC-3 cell line at 2 uM concentration after 72 hr. The format is functional. The essentials: as §2
For assay [6], the system named is LNCaP. Put plainly: Induction of apoptosis in human LNCaP Cell line at 2 uM concentration after 72 hr. The format is functional. The gist of the method:
as §2

For assay [7], the system named is LNCaP. In words: Induction of apoptosis in human LNCaP Cell line at 5 uM concentration after 72 hr. The class given is functional. The gist of the method:
as §2

Assay [8] has as its system PC-3. In words: Induction of apoptosis in human PC-3 cell line at 10 uM concentration after 72 hr. The class given is functional. The gist of the method:
as §2

Assay [9] relates to PC-3. In words: Induction of apoptosis in human PC-3 cell line at 20 uM concentration after 72 hr. The class given is functional. The essentials: as §2
The test system of assay [10] is LNCaP. In words: Induction of apoptosis in human LNCaP Cell line 10at uM concentration after 72 hr. The class given is functional. The gist of the method:
as §2

For assay [11], the system named is LNCaP. Put plainly: Induction of apoptosis in human LNCaP Cell line 20 at uM concentration after 72 hr. The class given is functional. The gist of the method:
as §2

For assay [12], the system named is RH7777 (Rattus norvegicus). Put plainly: Antiproliferative effect against RH7777 cell line using sulforhodamine B(SRB) assay; No activity.
For assay [13], the system named is LNCaP. In words: Induction of apoptosis in human LNCaP Cell line at 10 uM concentration after 72 hr. The class given is functional. The essentials:
as §2

For assay [14], the system named is RH7777 (Rattus norvegicus). In words: Induction of apoptosis in rat RH7777 cell line at 2 uM concentration after 72 hr.
The test system of assay [15] is RH7777. Put plainly: Induction of apoptosis in rat RH7777 cell line at 5 uM concentration after 72 hr.
Assay [16] has as its system RH7777. In words: Induction of apoptosis in rat RH7777 cell line at 10 uM concentration after 72 hr.
The mark [17] stands for this setting: Homo sapiens, PC-3, read-out: IC50.

In the case of `CCCCCCCCCCCCCCCCCCNC(=O)c1csc(-c2ccccc2)n1`, the half-maximal inhibitory concentration (IC50) in the assay on LNCaP [1], with PPC-1, in the assay with DU-145, with PC-3 [2] (setting [17]), with RH7777 [3] and in the assay on TSU was greater than 20 µM each time.

Consider `CCCCCCCCCCCCCCCCCCNC(=O)[C@H]1CSC(c2ccccc2)N1S(C)(=O)=O` (some centres not stated), for which the IC50 in the assay with LNCaP [1], with PPC-1, with DU-145, with PC-3 [2] (setting [17]), in the assay on RH7777 [3] and in the assay with TSU was greater than 20 µM throughout.

For the compound `CCCCCCCCCCCCCCCCCCNC(=O)[C@H]1CSC(c2ccccc2)N1.Cl` (some centres not stated), the 50% inhibitory concentration (IC50) – broadly, the concentration needed to halve the response being measured – in the assay on LNCaP [1] was 2.1 µM; in the assay on PPC-1, 2 µM; with DU-145 it was 5.4 µM; in the assay on PC-3 [2] (setting [17]), 7.8 µM; in the assay on RH7777 [3] it was 25.6 µM; in the assay on TSU, 5 µM. The Apoptosis with PC-3 [4] is given as 2.3; in the assay with PC-3 [5], 1.4; with LNCaP [6], 4.5; in the assay with LNCaP [7], 45.2; with PC-3 [8], 3.4; in the assay on PC-3 [9], 12.7. Also, the Apoptosis with LNCaP [10] stood at 37.1; in the assay on LNCaP [11] it was 26.1.

Consider `CCCCCCCCCCCCCCCCCCCNC(=O)[C@H]1CSC(c2ccccc2)N1.Cl` (some centres not stated), for which the IC50 with LNCaP [1] was 13.6 µM; in the assay on PPC-1 it was 16.8 µM; with DU-145, greater than 20 µM; in the assay with PC-3 [2] (pc-3) it was “No activity”; in the assay with TSU, greater than 20 µM; in [12] it was “No activity”.

As for `CCCCCCCCCCCCCCNC(=O)[C@H]1CSC(c2ccccc2)N1.Cl` (some centres not stated), the IC50 came to 1.4 µM in the assay on LNCaP [1]; 1.3 µM with PPC-1; 2.4 µM in the assay with DU-145; 3 µM with PC-3 [2] (setting [17]); 3.4 µM with RH7777 [3]; 2 µM in the assay on TSU. Besides, the Apoptosis in the assay on PC-3 [4] amounted to 18.7; in the assay with PC-3 [5], 1.8; in the assay on LNCaP [6], 14.1; in the assay on LNCaP [7], 75.4; in the assay on PC-3 [8], 54; with LNCaP [13] it was 80.7. The Apoptosis turned out to be 2.6 in assay [14], 3.2 in the assay on RH7777 [15] and 2.5 in the assay on RH7777 [16].
